Bioassay records from PubChem BioAssay.
ABHD5-PLIN5 inh – blocks binding of human ABHD5 to perilipin-5; Q00G26+Q8WTS1; Split G. princeps luciferase complementation, luminescence, 4 h; inhibition, % at 4 µM; 360,000 compounds, 0.78% hits;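 active means inhibition above the mean inhibition across every tested compound plus 3 SD, cut at about 22% in these data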;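 further: 0% = DMSO only wells and the 100% control is not disclosed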
SENP1 FRET inh – SENP1 (human) catalytic domain inhibition. Q9P0U3. recombinant SENP1 catalytic domain, CyPet-SUMO1-YPet FRET cleavage. inhibition, % at 10 µM. 360,000 compounds, 0.21% hits. AID 624204;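 active means inhibition at least 30% at 10 µM, raw YFP signal under a set limit, fluorescence ratio 0.5 to 1.5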;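 further: 0% = enzyme with DMSO and 100% = no enzyme wells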
Target sequence (Q9P0U3 419-644 limits assumed): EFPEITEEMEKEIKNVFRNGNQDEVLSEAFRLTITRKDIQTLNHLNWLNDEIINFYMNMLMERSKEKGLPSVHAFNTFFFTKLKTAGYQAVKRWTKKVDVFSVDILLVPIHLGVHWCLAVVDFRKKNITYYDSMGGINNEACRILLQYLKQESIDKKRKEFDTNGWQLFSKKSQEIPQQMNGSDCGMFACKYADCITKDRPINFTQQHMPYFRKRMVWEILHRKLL
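Test system: human SENP1 catalytic domain; medium: Tris pH 8 buffer plus EDTA, NaCl, BME, BSA, NP40, catalase; incubation: 50 min reaction at room temperature; technique: FRET, CFP and YFP emission; controls: no-enzyme low control and enzyme-plus-DMSO high control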
Beta2AR agonist – activates human beta-2 adrenergic receptor causing internalization; P07550; 340,000 compounds, 0.43% hits; response, % (concentration not given with the values); Am2.2-beta2AR cells, FAP receptor internalization, flow cytometry;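 active means response above a set limit, near 3 SD of response in nonfluorescent compounds, cut at about 42% in these data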
Target sequence (P07550 whole entry, looked up): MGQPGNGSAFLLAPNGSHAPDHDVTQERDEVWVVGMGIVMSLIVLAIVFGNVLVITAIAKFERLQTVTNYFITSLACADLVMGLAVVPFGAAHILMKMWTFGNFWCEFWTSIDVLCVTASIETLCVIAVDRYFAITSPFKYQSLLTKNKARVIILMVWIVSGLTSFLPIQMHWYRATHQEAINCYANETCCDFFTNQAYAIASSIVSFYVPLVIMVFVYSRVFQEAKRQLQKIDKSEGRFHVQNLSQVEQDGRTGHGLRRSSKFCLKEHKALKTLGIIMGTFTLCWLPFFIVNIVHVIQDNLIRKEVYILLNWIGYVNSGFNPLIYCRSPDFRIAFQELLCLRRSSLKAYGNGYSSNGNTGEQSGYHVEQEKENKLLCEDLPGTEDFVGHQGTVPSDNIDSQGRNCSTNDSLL
GRK2 aptamer HTS – human GRK2 inhibition via aptamer displacement; 330,000 compounds, 0.59% hits; bead flow cytometry, FAM-aptamer displacement from GRK2; inhibition of aptamer binding, % at 10 µM; AID 488847; P25098;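 active means inhibition of aptamer binding above 40%, roughly 3 SD of noise, on plates passing a quality check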;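 further: median bead fluorescence of bound FAM aptamer so fluorescent compounds give negative values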
NadD block – blocks S. aureus nicotinate mononucleotide adenylyltransferase; inhibition, % at 20 µM; purified NadD enzyme, colorimetric absorbance read-out; 360,000 compounds, 0.78% hits; in the data active means inhibition above about 26%
* = called active by the depositor; / = no result given. Compounds with a hit are over-represented: about 2.5% of the library has one in this group of screens.

SMILES	ABHD5-PLIN5 inh	SENP1 FRET inh	Beta2AR agonist	GRK2 aptamer HTS	NadD block
CCN1C(=O)c2cccc3c(S(=O)(=O)N4CCNCC4)ccc1c23	3.3	-43.6	-5.3	1.0	5.7
CCc1nnc(NC(=O)CSCc2cc(=O)n3nc(C)sc3n2)s1	1.7	0.2	1.0	2.0	-5.8
CC(=O)Nc1ccc(S(=O)(=O)Nc2c(NC3CCCCC3)c3ccccc3oc2=O)cc1	3.3	1.5	9.2	1.0	-0.5
N#CC1=C(N)Oc2c(ccc3cccnc23)C1c1ccccc1 (centres undefined)	4.0	-63.1	-11.9	3.0	8.2
O=C(c1ccc2nc(Cc3cccc(Cl)c3)oc2c1)N1CCC[C@H]1CO	0.0	1.3	-0.6	0.0	-3.3
CCC[C@@H](CN1CCC[C@H]1CN1C(N)=NC[C@@H]1Cc1ccccc1)N1C[C@@H]([C@H](C)CC)N(CCCC2CCCC2)C1=N	31.9*	-35.5	25.2	0.0	17.4
O=S(=O)(Cc1ccccc1)N(O)c1ccccc1	-9.4	1.0	77.0*	0.0	4.0
Cc1ccc2c(c1)CCCO[C@]21O[C@H](CCO)C[C@H](O)[C@H]1O	3.3	3.8	/	/	-7.3
Cc1ccc(Cn2nnc3c(=O)[nH]c(C4CCN(S(=O)(=O)c5ccc(C)cc5)CC4)nc32)cc1	3.3	-1.3	2.9	2.0	21.8
COc1ccccc1Cn1[nH]nnc1=S	-2.9	1.1	-3.8	5.0	9.3
COc1ccc(OC)c(-c2csc(NC(=O)COC(=O)c3ccc(NC(=O)CC#N)cc3)n2)c1	-6.9	-23.4	42.4*	0.0	48.0*
CCN(CC)C(=O)[C@H]1C[C@H](CC(=O)NCc2ccco2)C(=O)N2CCc3c([nH]c4cc(CCC(=O)N(C)C)ccc34)[C@]12C	-7.4	-1.8	0.2	51.0*	-1.2
Cc1ccccc1N=Nc1ccc(O)c2ncccc12	6.3	2.1	10.9	2.0	32.7*
CC(C)(C)C1=CC(=O)C(=O)C(C(C)(C)C)=C1	1.0	-1.0	110.0*	6.0	18.1
CCCCC(=O)O[C@H]1CC[C@H]2[C@@H]3CCc4cc(O)ccc4[C@H]3CC[C@]12C	-6.9	-1.1	42.6*	3.0	-5.8
CCN(CC(=O)Nc1ccc(NC(C)=O)cc1)C(=O)c1cn(-c2ccccc2)nc1-c1cccs1	4.5	-3.5	-1.3	/	7.0
CC(=O)Nc1cc2c(cc1NC(=O)Cn1nc(-c3ccccc3)ccc1=O)OCCO2	-6.5	3.4	-0.7	1.0	-1.4
COc1ccc(Cl)c(-c2cc(C(=O)Nc3ccccc3)[nH]n2)c1	0.2	-1.6	/	/	-4.2
O=C(NC1CCCCC1)C(c1ccncc1)N(C(=O)c1csnn1)c1ccc(F)cc1 (centres undefined)	-7.1	0.1	5.1	0.0	-1.2
CCC[C@@H](CN1CCC[C@H]1CN1C(N)=NC[C@H]1CC(C)C)N1C[C@@H](Cc2ccccc2)N(CCc2ccc(Cl)c(Cl)c2)C1=N	22.9*	0.2	1.1	0.0	7.1
O=C(OCc1ccccc1)N1C=CCC[C@@H]1c1c(Cl)cccc1Br	-9.9	2.6	/	/	2.3
COCCN1CCC(CO)C1 (centres undefined)	-5.9	-4.4	-7.3	/	1.5
CN(C)c1ccc2nc3c(=O)[nH]c(=O)nc-3n(CC(O)C(O)C(O)CO)c2c1 (centres undefined)	17.9	60.5*	-1.2	4.0	-2.3
Cc1cc(C)c(-c2cc(NC(=O)COC(=O)c3ccc(NC(=O)CC#N)cc3)n(-c3ccccc3)n2)cc1C	-20.1	-5.2	5.3	0.0	53.6*
CC(C)(C)N1C(=O)Cc2c1nc(N)c1c(N)nc(N3CCCCC3CO)c(C#N)c21 (centres undefined)	11.5	-54.9	19.2	5.0	36.6*
SMILES	ABHD5-PLIN5 inh	SENP1 FRET inh	Beta2AR agonist	GRK2 aptamer HTS	NadD block
O=C(Cn1ncc(Cl)c(Cl)c1=O)NCC1CCCCC1	10.9	-0.8	59.8*	2.0	1.5
C=CCn1cccc(C(=O)Nc2ccc(OC)c(Cl)c2)c1=O	-3.4	-1.2	6.2	0.0	0.6
COc1cccc(C2c3[nH]c4ccccc4c3C[C@H]3C(=O)N(C4CC4)CC(=O)N23)c1 (some centres undefined)	6.3	-15.2	10.1	0.0	2.8
N#Cc1nc(Nc2cccc(Cl)c2)c2ncn(C3CCCC3)c2n1	2.7	-76.6	8.0	0.0	0.3
COc1ccc2sc(-c3ccc(SC)cc3)c(-c3ccc(O)cc3)c2c1	-9.8	0.7	53.0*	1.0	1.9
CCN(C[C@H]1N[C@@](CC)(C(=O)OC)[C@H]2C(=O)N(C)C(=O)[C@@H]12)S(=O)(=O)c1ccc(C(F)(F)F)cc1	-3.2	1.4	1.8	0.0	-0.4
CCCc1ccc(C(C)NC(=S)NC2CCCCC2)cc1 (centres undefined)	3.5	2.3	6.7	1.0	0.5
COc1ccc(/C=N/N=C2/NC(=O)C(CC(=O)O)S2)cc1OCc1ccccc1Cl (centres undefined)	0.6	1.3	-1.0	1.0	7.5
N#C/C(=C\c1c(Cl)cccc1Cl)c1nc2ccccc2[nH]1	-3.6	-46.3	56.2*	4.0	-1.1
Cc1ccc(C(=O)Nc2cccnc2)cc1Cl	3.1	-0.3	-5.9	0.0	-1.7
O=C(O)c1cccc(N2C(=O)/C(=C/c3ccc([N+](=O)[O-])cc3)C=C2c2ccccc2)c1	7.9	32.1*	-3.4	7.0	12.1
CCOc1cccc2sc(N(CCCN(C)C)C(=O)c3ccc(S(=O)(=O)N(CC)Cc4ccccc4)cc3)nc12	22.6*	-0.1	24.7	0.0	3.8
OCCN1CCN(C2Cc3cc(Cl)ccc3Sc3ccc(Cl)cc32)CC1 (centres undefined) (tested in a mixture with another compound)	23.0*	2.6	8.1	0.0	-10.5
O=C1C(Nc2ccc(O)cc2)=C/C(=N/S(=O)(=O)c2cccs2)c2ccccc21	-4.1	-0.6	61.4*	/	-5.5
COc1cccc2sc(N(CCCN(C)C)C(=O)c3ccc(S(=O)(=O)N4CCc5ccccc5C4)cc3)nc12	21.5	-0.7	55.8*	0.0	1.0
CN(Cc1ccc(F)cc1)C(=O)COc1ccccc1-c1ccccc1	-0.7	-0.1	-2.7	0.0	-3.8
CCn1c(C)nc2cc(C(=O)NNC(=O)CN(C)S(=O)(=O)c3ccc(NC(C)=O)cc3)ccc21	-1.9	1.8	-4.8	100.0*	3.4
CC(C)(C)c1ccc(-c2nc(O)c(CC(=O)O)s2)cc1	/	/	/	51.0*	/
O=C(Nc1ccc2c(c1)CCC2)c1cc(S(=O)(=O)N2CCN(c3ccccc3)CC2)ccc1Cl	-1.2	0.9	3.7	0.0	32.2*
